Measurements published in the RNAGym collection of RNA variant scans (doi:10.1126/science.aae0568).
This sample holds only a part of the variants without activity.

B1: tRNA (parent)
chain: GUUCCGUUGGCGUAAUGGUAACGCGUCUCCCUCCUAAGGAGAAGACUGCGGGUUCGAGUCCCGUACGGAACG

Variants of: B1
Experiment: yeast fitness relative to wild type (ratio to wild type); higher = fitter; tRNA-Arg(CCU), competitive growth, 37 C, YPD
Outline: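 A pool of Saccharomyces cerevisiae strains, each with a tRNA-Arg(CCU) gene variant at the native genomic locus, was competed in YPD at 37°C for 24 hours across six parallel replicates. The variants had been chemically synthesised at a 3% per-site mutation rate over 69 sites, and gene amplicons before and after competition were read by 100-nucleotide paired-end sequencing. Darwinian fitness relative to wild type rested on changes in genotype frequencies. Genotypes required ≥ 100 starting reads, and estimates < 0.5 were set to 0.5.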

Variant	yeast fitness
U8G G10A C62G	≤ 0.5
U8G C24U C29G A45G C61U A65C G67A G68A	0.568
U8G A14G C46U C55A C66U	≤ 0.5
U8G A14U G50A A57U G68C	≤ 0.5
U8C U26A C61A A65U	≤ 0.5
U8G C24G	0.537
U8G G12C G39A	≤ 0.5
U8C U16A U19A C22U	0.536
U8G C33A A37U G38C	0.529
U8G C27U C31U C33A G67C	≤ 0.5
U8G C31U C66U	≤ 0.5
U8G A21U C27G A57G	≤ 0.5
U8C U28A C46G C55A	0.731
U8G C49G A57U	≤ 0.5
U8G C27A C31A C33G	≤ 0.5
U8C U26A A40U	0.613
U8G C22U A43G	≤ 0.5
U8G A14G U26A C62U	0.578
U8G C11G U32A G67C	≤ 0.5
U8G C11U U64A A70C	0.619
U8G A37G C55U	≤ 0.5
U8G A70C	0.633
U8G A20G A37G G44A A65C	≤ 0.5
U8G C11G U32A C55U G67C	≤ 0.5

Variant	yeast fitness
U8G A21C U64A	0.516
U8C U19C C55U	≤ 0.5
U8C U19C C55G	≤ 0.5
U8C U16C U59A	≤ 0.5
U8G A43U C49U C55U	≤ 0.5
U8G C29G G38C G44A	0.803
U8G A21G C29U C30A U32C	≤ 0.5
U8C U32C C46A C55A	0.625
U8G C24G G63C	≤ 0.5
U8C U13C C27A	0.574
U8G C22U C62U	0.529
U8G C61A	0.562
U8C U13G C22U C49A A69C	≤ 0.5
U8C U16A C33G G41C G56C G58A G63C A65U	≤ 0.5
U8C U19A C22G C24U C33G	≤ 0.5
U8C U59A C66A	≤ 0.5
U8C U26G C33G A37C U54A	≤ 0.5
U8G A21G C27A U35A C62A A65C G67A	≤ 0.5
U8G G10C A20G G63A	≤ 0.5
U8G G12A A20G	≤ 0.5
U8G C22G G25A G63C	≤ 0.5
U8C U16C C33U A43U C49G G50C C61U C66U	≤ 0.5
U8G C33A C49U C66U	0.609
U8G C33A C49U C66G	≤ 0.5

Variant	yeast fitness
U8G G12A A21C U26C C60U	≤ 0.5
U8C U19A	0.923
U8C U19C U54A	0.542
U8G C22A C27U A40U	≤ 0.5
U8G G9A U19G U53C C60A	≤ 0.5
U8G C22U G23A C24G A43U	≤ 0.5
U8C U32A U47A G56C	0.944
U8C U47C	0.913
U8G A14U G18A G50A A57U A70G	≤ 0.5
U8C U32G U47C C55G	≤ 0.5
U8G C24A U35G C46G U53C U54G	≤ 0.5
U8G C27U C30A A43C C60U	≤ 0.5
U8G C11A C30U A57U	0.613
U8C U64A A65U	0.553
U8G C11U C24U A37U C66A	≤ 0.5
U8C U26C	0.837
U8C U26G	0.959
U8G C22U A69U	0.731
U8G C34U A40C	0.591
U8G C11G U32A A57U C60A G68C	≤ 0.5
U8G G12A G38A A69U	≤ 0.5
U8G A37C U64A A70C	≤ 0.5
U8G G9C A37U G50C	≤ 0.5
U8G A45C C49U	≤ 0.5

Variant	yeast fitness
U8G C11A C27U A37G G39C C49G	≤ 0.5
U8C U16C U53G G56C C60A	≤ 0.5
U8G A21U C27G C49U	0.687
U8G A20C C49G G50A G56C	≤ 0.5
U8C U16G G41C	≤ 0.5
U8G G9U C30A C55U	≤ 0.5
U8G A14G G18A U47A C62G	≤ 0.5
U8G C22U U26A G52A	≤ 0.5
U8G G12A G44A	0.566
U8C U32A	0.755
U8G A42U A69C	0.509
U8C U16C A20U C30U G39C A45G A69C	≤ 0.5
U8C U35G	0.693
U8C U35A	0.6
U8G A21U C29U G68C	≤ 0.5
U8G C29U C31U U54G A65U G67A	≤ 0.5
U8G C46G A57U	≤ 0.5
U8C U28A C29G A57C G67A	≤ 0.5
U8G C30G C31U G39A	0.507
U8G C66U	0.668
U8G A21C C24U C33A	≤ 0.5
U8C U32C G44A A69U	0.724
U8G A21G	0.582
U8C U16C C29G	≤ 0.5

Variant	yeast fitness
U8C U53A U64C	≤ 0.5
U8G C46G	0.593
U8G G9C C33A G68A	≤ 0.5
U8C U54C	0.915
U8G C49U G51A A65U	≤ 0.5
U8G G9U C30A	≤ 0.5
U8C U32C G48A	0.591
U8C U16C C24U U47A C55U	≤ 0.5
U8C U19A A40C G44C G48C	≤ 0.5
U8C U59G	0.901
U8C U59A	0.721
U8G A14U G50A	≤ 0.5
U8C U19A A37G	0.559
U8G A21C C46U	0.554
U8G C22G G25A G68A	≤ 0.5
U8G G10A C60U	0.585
U8C U16C G25C U47A A65G	≤ 0.5
U8G C31U C33G U47A G50U	0.608
U8G A15U	≤ 0.5
U8G C31U A37G U54A C55A	≤ 0.5
U8G A14G A43C	≤ 0.5
U8C U19A C24U G38A U54C C66A	≤ 0.5
U8G A65C	0.733
U8C U16G G25A A70G	≤ 0.5

Variant	yeast fitness
U8C U13G	0.841
U8C U16A	0.934
U8G C33A A37U G38C A70C	≤ 0.5
U8G A42G	0.58
U8C U19C A57U	≤ 0.5
U8G G17A A20C C22G C29G C34G	0.549
U8G A20U C62A	0.624
U8G A43U	0.66
U8G G12A G50C G52C C55U	0.618
U8G C30G C33G C61A A69U	≤ 0.5
U8G A14G C33U	≤ 0.5
U8G A20C U35C C49A C62A	≤ 0.5
U8G C27U G44C U47A C60U	≤ 0.5
U8G C33U A57C U64C A70G	0.511
U8G C24G G41A C49G C60A C62G A70C	≤ 0.5
U8G C24G C33U	≤ 0.5
U8G C30U C31G G39A A45U G52A	0.567
U8C U28C	0.834
U8C U16C G67U	0.576
U8G A20U U53G C66G A70G	≤ 0.5
U8G A15C G18C C49U U64A A69U	≤ 0.5
U8G A20C A43U G67A	≤ 0.5
U8G C34A	≤ 0.5
U8G C24G G41A C49U	≤ 0.5

Variant	yeast fitness
U8G A20U G44C A57G	≤ 0.5
U8G A14G G18A U47A C55G	≤ 0.5
U8G A37C G52C	0.627
U8C U32A A40U G41C C46A G52A	≤ 0.5
U8G C11G U32A A70C	0.599
U8G C27U C62G	≤ 0.5
U8G A42G A57G	≤ 0.5
U8G G17A A20C C22G C29G C34G C60U C62U A69G	≤ 0.5
U8C U16C A70U	0.577
U8G G10C C11U A37G U59C	≤ 0.5
U8G C22U	0.632
U8G G12C C55A	≤ 0.5
U8G A36C A45U C49U	≤ 0.5
U8G A43C G52A	0.847
U8G C46U C55A C66U	0.524
U8G A36C U53C A69G	≤ 0.5
U8C U59A A70G	0.556
U8G A45U	0.648
U8G C24A C30G A40G U47G	≤ 0.5
U8G A57G C60A	≤ 0.5
U8G C29G C66A	≤ 0.5
U8G C22U G51C G58A	≤ 0.5
U8G A36U	0.515
